# CAL PDZ FP-1: untagged CAL PDZ binding inhibitors, primary screen, biochemical, fluorescence polarization, HTS; purified CAL PDZ, TMR-peptide fluorescence polarization, 1 h; inhibition, % at 24.9 µM; 300,000 tested, 0.92% active; Golgi-associated PDZ and coiled-coil motif-containing protein (Homo sapiens), Q9HD26; AID 602252, 2012;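 active = mean inhibition of at least 30% with at least half of replicates also reaching 30%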;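 also: 0% = DMSO neutral control and 100% = excess unlabeled competitor peptide PRC23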
# Rin1 Abl inh: inhibitors of Rin1-Abl protein binding, primary screen, biochemical, TR-FRET; Tyrosine-protein kinase ABL1 (Homo sapiens) + Ras and Rab interactor 1 (Homo sapiens), …; inhibition, % at 7.35 µM; 360,000 tested, 0.4% active; in the data active = inhibition above about 5%, passing the limit was not always enough
# ERAP1 HTS inh: human ERAP1 aminopeptidase inhibitors, primary screen, biochemical, single point, plate reader; Endoplasmic reticulum aminopeptidase 1 (Homo sapiens), Q9NZ08; recombinant ERAP1, Leu-AMC fluorescence, 60 min; inhibition, % at 10.7 µM; 340,000 tested, 0.15% active; AID 652197, 2013;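 active = mean replicate inhibition of at least 30%, or all replicates individually reaching that 30% level; inactive = mean below 30% and not every replicate reaching it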;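 also: 0% = neutral control wells and 100% = L-leucinethiol positive control wells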
# PDI turbidity: inhibitors of human PDI, primary screen, biochemical, turbidity, single point, plate reader. Protein disulfide-isomerase (Homo sapiens), P07237. PDI insulin aggregation turbidity, A650, 90 min. inhibition, % at 10 µM. 350,000 tested, 0.052% active. AID 588391, 2011;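 active = mean inhibition across replicates of 30% or more, whatever share of single replicates reach that level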
# CAL PDZ FP-2: CAL PDZ peptide-binding inhibitors, primary screen, biochemical, fluorescence polarization, Cer-tagged CAL PDZ, HTS; purified CAL PDZ, TMR-peptide fluorescence polarization, 1 h; 330,000 tested, 0.02% active; Golgi-associated PDZ and coiled-coil motif-containing protein (Homo sapiens), Q9HD26; inhibition, % at 20 µM;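 active = highest replicate inhibition of at least 40%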;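 also: plate controls were DMSO neutral control wells for no effect and unlabeled competitor peptide control wells for full effect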
#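 Read-out basis: mP drop reported as inhibition | Assay system: Tagged CAL PDZ protein CerCALP, purified | Benchmarks: Unlabelled peptide for full inhibition, DMSO wells as neutral | Schedule: 1 h incubation at room temperature before polarization reading | Buffer or medium: Sodium phosphate/NaCl buffer pH 7.4 with TCEP, IgG, Thesit | Doses: Single point, 20 µM | Measured by: Fluorescence polarization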
# ERp5 inh: inhibitors of ERp5-driven insulin aggregation, primary screen, biochemical, turbidity, absorbance 650 nm, single point. inhibition, % at 9.99 µM. 90 min. 350,000 tested, 0.05% active. Protein disulfide-isomerase A6 (Homo sapiens), Q15084. AID 651711, 2012;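 active = mean replicate inhibition above about 25%, with every replicate also reaching it, limit read from the data, passing the limit was not always enough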
# Active calls of the source: *; nt = no result given. Rows were chosen to be rich in hits. Some 1.1% of all compounds tested hit in one or more screens of this group.
SMILES,CAL PDZ FP-1,Rin1 Abl inh,ERAP1 HTS inh,PDI turbidity,CAL PDZ FP-2,ERp5 inh
C[C@H](CO)N1C[C@H](C)[C@H](CN(C)CC2CCCCC2)Oc2cc(C3=CCCC3)ccc2S1(=O)=O,nt,nt,0.1,nt,nt,-0.9
COc1ccccc1-n1cc(-c2ccccc2)c2c(=S)nc[nH]c21,77.0*,-1.5,1.1,5.1,-1.0,3.0
COCCN(C(=O)c1ccco1)c1nnc(-c2ccc(F)cc2)s1,40.2*,1.5,0.9,5.3,-2.0,0.7
Nn1c(SCCOc2ccc(Cl)cc2)nnc1-c1cccnc1,-5.3,-6.9,47.1*,-4.0,0.5,0.0
COc1ccc(CN2C[C@H](C)[C@@H](OC)CN(C)C(=O)c3cc(NC(=O)c4nc5ccccc5s4)ccc3OC[C@@H]2C)cc1,nt,nt,0.3,nt,nt,-4.2
CN1C(=S)SC(C)(C)C1/[N+]([O-])=C/c1cccnc1 (centres undefined),122.7*,0.3,nt,-2.2,nt,nt
COC(=O)c1ccc(C(=O)Nc2ccc3nc(-c4cccnc4)[nH]c3c2)cc1,0.4,-0.1,nt,2.4,-1.9,nt
Cc1ccc(NC2CCCN(C(=O)CCC(=O)c3ccccc3)C2)cc1C (centres undefined),-1.2,0.8,-2.2,-0.5,-1.4,4.5
O=C(NCCOc1nc(N2CCCCC2)nc(N2CCOCC2)n1)Nc1ccccc1,1.2,0.9,nt,0.6,0.4,nt
O=C(CS(=O)(=O)c1ccccc1)c1cc2cc(F)ccc2oc1=O,78.8*,0.5,nt,-2.8,-1.0,nt
Cc1sc2ncnc(N3CCC(C(=O)NNC(=O)c4ccccc4Cl)CC3)c2c1C,37.0*,-1.8,2.8,-2.2,-2.3,-3.8
O=C(NCc1ccc(F)cc1)[C@@H]1[C@@H](CO)[C@@H]2Cn3c(cccc3=O)[C@H]1N2CC1CCCC1,nt,nt,-0.4,nt,nt,-0.9
O=C(CSc1nc2nn(-c3ccccc3)c(=O)c-2c2n1CCCCC2)c1ccc(O)c(O)c1,0.2,16.1*,nt,53.1*,0.9,nt
CCCCCCc1c(C)c2ccc(OCC(=O)N[C@@H](Cc3ccccc3)C(=O)O)cc2oc1=O,-2.0,-4.0,31.7*,nt,-0.7,-1.6
C[C@@H](CN1C2=NC[C@H](Cc3ccc(O)cc3)N2C[C@H]1Cc1ccc(O)cc1)NC(=O)CCC1CCCCC1,-2.6,2.3,nt,47.4*,-1.3,-1.4
O=C(NCC1CCCN(Cc2cccc(F)c2)C1)c1cccc2ccccc12 (centres undefined),68.0*,-2.5,-1.7,15.8,0.0,1.4
COc1ccc(C#Cc2ccc3c(c2)[C@]2(C(=O)N3)[C@H](C(N)=O)[C@H]3C(=O)O[C@H](c4ccccc4)[C@H](c4ccccc4)N3[C@@H]2c2ccc(OCCO)cc2)cc1,nt,nt,-2.6,nt,nt,1.6
CC1CN(C(=S)Nc2ccccc2)N(c2ccccc2)C1 (centres undefined),67.1*,2.7,-3.4,-8.6,-1.0,3.8
COc1ccc2c3c([nH]c2c1)[C@H](CO)N(Cc1ccccc1)CC31CN(C)C1,nt,nt,-3.1,nt,nt,3.8
CCN(CC)CCOC(=O)c1ccc(NC(=O)CSc2nnc(-c3cccs3)n2CC)cc1,61.4*,-0.2,4.2,-4.1,-1.1,-2.5
Cc1noc(C)c1NC(=O)Nc1cccc2c1O[C@@H](CN(C)Cc1ccc(C(=O)Nc3ccccc3N)cc1)[C@H](C)CN([C@@H](C)CO)C2=O,nt,nt,4.2,nt,nt,-0.6
CCOc1ccc(Cl)cc1S(=O)(=O)N1CCC(C(=O)NCc2ccco2)CC1,98.4*,3.0,1.6,2.8,-1.1,7.8
CCOC(=O)c1ccc(-n2c(C)nc3c(cnn3-c3ccc(Cl)cc3)c2=O)cc1,-3.9,2.3,nt,5.2,1.1,nt
Cc1cc(C)nc(S/C=C/C(=O)c2ccccc2F)n1,80.1*,0.6,-1.4,7.8,-0.2,2.1
COc1cc(OC)c(N(C)S(=O)(=O)c2cccc(C(=O)OCc3c(C)noc3C)c2)cc1Cl,2.6,2.5,1.6,1.2,-1.2,-2.3
SMILES,CAL PDZ FP-1,Rin1 Abl inh,ERAP1 HTS inh,PDI turbidity,CAL PDZ FP-2,ERp5 inh
COc1ccc(Cc2nc3ccc(C(=O)N(C)C(C)c4ccon4)cc3o2)cc1 (centres undefined),33.8*,-0.7,-1.3,-3.8,0.5,3.6
CC(C)NC(=O)N(C)C[C@H]1Oc2c(NC(=O)c3nc4ccccc4s3)cccc2C(=O)N([C@@H](C)CO)C[C@@H]1C,nt,nt,0.5,nt,nt,-10.3
CCOC(=O)c1ccc2[nH]c3c(c2c1)CCCCC3=O,37.4*,2.7,-3.2,-7.0,-2.2,-1.4
O=C1NC(=O)/C(=C\c2ccc(O)cc2O)S1,51.8*,4.0,6.2,-1.4,0.0,2.8
O=C(N[C@H]1CC[C@H](CCNS(=O)(=O)c2ccc(F)cc2)O[C@@H]1CO)c1ccccn1,nt,nt,-2.5,nt,nt,3.5
Cn1c(Cc2ccccc2)nnc1SCC(=O)Nc1ccccc1,1.0,2.5,1.5,4.1,0.0,-4.5
CSc1ccccc1C(=O)NCCCn1ccnc1,61.2*,-0.3,0.7,5.0,16.6,1.6
COc1ccc(C#Cc2ccc([C@H]3[C@@H](CO)N4C(=O)CN(C(=O)c5ccc(F)cc5)C[C@@H]34)cc2)cc1,nt,nt,nt,nt,nt,1.9
Cc1cc2cc(C(c3nnnn3Cc3ccccc3)N3CCc4ccccc43)c(=O)[nH]c2cc1C (centres undefined),-4.2,-6.4,nt,-3.1,-0.5,nt
CSc1ncc(CN2CCN(CC=C(C)C)C(CCO)C2)cn1 (centres undefined),-9.1,4.0,-0.2,-1.0,-1.3,-3.2
CCN(CCO)Cc1csc2ccc(C(C)(C)C)cc12,56.8*,2.5,nt,2.4,-0.7,nt
COc1ccc2c3c([nH]c2c1)[C@H](CO)N(C(=O)c1ccc(F)cc1)CC31CN(C(=O)Nc2cccc(F)c2)C1,nt,nt,2.2,nt,nt,-1.5
O=C(CSc1nc2nn(-c3ccccc3)c(=O)c-2c2n1CCCCC2)Nc1ccc(OC(F)F)cc1,126.6*,1.4,0.6,-1.8,4.7,6.8
O=C(Cc1ccc(Br)cc1)OCC(=O)c1ccc[nH]1,44.4*,2.7,0.6,8.3,-0.2,-7.0
CCCCNC(=O)c1ccc2c(=O)n(CCCOCC)c(=S)[nH]c2c1,-2.9,1.4,nt,-9.2,-0.6,nt
COc1ccc2c3c([nH]c2c1)[C@@H](CO)N(Cc1ccccc1OC)CC31CN(C)C1,nt,nt,51.1*,nt,nt,-6.4
COCCOC(=O)N1C(=O)[C@@]2(c3ccccc31)[C@H](C(=O)Nc1nc3ccccc3s1)[C@H]1C(=O)O[C@H](c3ccccc3)[C@H](c3ccccc3)N1[C@@H]2c1ccc(OCCO)cc1,nt,nt,-0.4,nt,nt,2.9
O=C(COc1ccccc1Cl)NCCNC(=O)c1ccccn1,0.3,1.4,-3.8,-3.2,-2.5,4.1
Cc1cccc(C(=O)Nc2ccn(C)n2)c1,54.7*,4.2,0.1,2.7,-0.3,-4.3

# Source: PubChem (several laboratories)
